Experimental data as given in publication PMC3747510 (Scientific Reports, 2013).

What was measured:
[1] = target: T1, S. pneumoniae LeuRS (SpLeuRS) (Streptococcus pneumoniae serotype 4, UniProt Q97SS0); test: Aminoacylation inhibition; type: biochemical
T1 sequence (Q97SS0 1-833): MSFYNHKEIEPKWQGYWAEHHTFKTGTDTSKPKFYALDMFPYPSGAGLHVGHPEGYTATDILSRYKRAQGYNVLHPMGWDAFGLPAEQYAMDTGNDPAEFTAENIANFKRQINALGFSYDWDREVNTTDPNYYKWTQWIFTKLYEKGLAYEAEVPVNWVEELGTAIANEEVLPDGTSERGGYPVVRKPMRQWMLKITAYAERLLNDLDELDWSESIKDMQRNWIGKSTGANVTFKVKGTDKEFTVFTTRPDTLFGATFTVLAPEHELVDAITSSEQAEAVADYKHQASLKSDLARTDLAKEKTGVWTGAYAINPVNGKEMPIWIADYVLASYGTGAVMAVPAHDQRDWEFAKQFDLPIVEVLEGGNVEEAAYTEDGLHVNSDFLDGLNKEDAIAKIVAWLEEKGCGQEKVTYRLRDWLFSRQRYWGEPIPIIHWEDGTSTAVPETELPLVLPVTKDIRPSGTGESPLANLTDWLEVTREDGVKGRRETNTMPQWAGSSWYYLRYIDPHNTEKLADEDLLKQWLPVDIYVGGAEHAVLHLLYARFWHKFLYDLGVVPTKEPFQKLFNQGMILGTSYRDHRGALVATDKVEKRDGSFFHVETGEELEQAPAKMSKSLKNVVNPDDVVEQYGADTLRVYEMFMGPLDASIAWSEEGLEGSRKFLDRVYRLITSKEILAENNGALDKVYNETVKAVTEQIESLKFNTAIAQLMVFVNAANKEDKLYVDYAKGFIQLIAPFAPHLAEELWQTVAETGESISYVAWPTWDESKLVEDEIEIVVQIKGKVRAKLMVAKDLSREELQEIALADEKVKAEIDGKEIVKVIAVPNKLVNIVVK
Procedure, shortened: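 Aminoacylation at 37°C with [3H]leucine, started with 4 mM ATP, in Tris-HCl pH 7.5 buffer. Each LeuRS was used at equal activity, i.e. forming 10 pmol Leu-tRNALeu in 5 min. At least six test-compound concentrations were tested. IC50 was taken from a fitted dose-response curve, as the mean of at least two independent experiments.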

A549 = test: Cell proliferation assay; type: cell-based; conditions: Homo sapiens, A549, read-out: IC50, Human cell lines, A549
Procedure, shortened: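 Cells in DMEM/10% FBS, 37°C, 5% CO2. Seeded from 1 × 10^5 cells/mL and allowed to adhere overnight. Test compound added at 2.5–100 μg/mL (0.5% DMSO final), five wells per concentration. Incubated 0, 24, 48 or 72 h, then 4 h with MTS/PMS (20:1), and A492 read. DMSO and medium-only controls. IC50 by nonlinear regression against log concentration.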

yeast cytosolic LeuRS = target: T2, yeast cytosolic LeuRS (Saccharomyces cerevisiae, UniProt P26637); test: Aminoacylation by yeast cytosolic LeuRS; type: biochemical; conditions: 100 μM ZCL039
T2 sequence (P26637 1-1090): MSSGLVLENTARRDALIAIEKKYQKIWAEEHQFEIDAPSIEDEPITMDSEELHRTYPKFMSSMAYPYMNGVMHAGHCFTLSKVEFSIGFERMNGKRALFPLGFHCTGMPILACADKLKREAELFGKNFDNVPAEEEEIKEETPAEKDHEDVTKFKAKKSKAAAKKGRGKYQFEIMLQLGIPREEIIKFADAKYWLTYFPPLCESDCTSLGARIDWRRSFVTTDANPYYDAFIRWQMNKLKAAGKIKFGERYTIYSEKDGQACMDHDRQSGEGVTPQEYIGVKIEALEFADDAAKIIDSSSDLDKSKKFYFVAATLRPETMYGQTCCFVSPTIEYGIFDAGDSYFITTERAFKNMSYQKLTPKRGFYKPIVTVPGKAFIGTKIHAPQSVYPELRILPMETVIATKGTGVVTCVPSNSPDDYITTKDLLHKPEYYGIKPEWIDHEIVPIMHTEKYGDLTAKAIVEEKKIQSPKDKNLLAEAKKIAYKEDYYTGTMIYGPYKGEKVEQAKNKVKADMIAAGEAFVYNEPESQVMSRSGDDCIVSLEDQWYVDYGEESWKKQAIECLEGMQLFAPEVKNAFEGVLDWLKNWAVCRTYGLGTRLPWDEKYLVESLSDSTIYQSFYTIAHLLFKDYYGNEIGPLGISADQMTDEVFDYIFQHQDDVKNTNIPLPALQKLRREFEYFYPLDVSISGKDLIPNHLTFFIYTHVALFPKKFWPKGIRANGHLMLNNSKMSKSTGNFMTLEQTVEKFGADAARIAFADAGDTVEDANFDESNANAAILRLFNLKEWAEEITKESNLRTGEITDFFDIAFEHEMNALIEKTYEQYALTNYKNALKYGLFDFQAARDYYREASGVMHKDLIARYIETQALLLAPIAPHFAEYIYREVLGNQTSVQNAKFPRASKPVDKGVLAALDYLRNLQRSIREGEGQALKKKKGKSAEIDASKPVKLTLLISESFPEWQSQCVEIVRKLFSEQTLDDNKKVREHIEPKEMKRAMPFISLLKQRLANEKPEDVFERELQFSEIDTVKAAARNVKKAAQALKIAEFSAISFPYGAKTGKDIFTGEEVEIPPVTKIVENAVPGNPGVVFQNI

OB1OCc2ccc(C(O)c3ccccc3)cc21 (stereo not drawn) [ZCL039, [6-(1-phenyl-1-hydroxylmethyl)]-1,3-dihydro-1-hydroxy-2,1-benzoxaborole]
IC50 [1]: 1.72 ± 0.05 µM
IC50 (A549): > 200 µM
Activity against yeast cytosolic LeuRS aminoacylation (yeast cytosolic LeuRS): little effect
